Reference: ChEMBL document CHEMBL2321800, “Design and synthesis of new bifunctional sigma-1 selective ligands with antioxidant activity” (J Med Chem, 2013)
Activity calls are given as the source filed them.

How the values were obtained:
[1] = target: Sigma non-opioid intracellular receptor 1 (Cavia porcellus, UniProt Q60492); test: Displacement of [3H]-(+)-pentazocine from sigma1 receptor in guinea pig brain membrane after 150 mins by liquid scintillation counting analysis; type: cell membranes
[2] = species on record: Cavia porcellus; test: Selectivity ratio of Ki for guinea pig sigma2 receptor to Ki for guinea pig sigma1 receptor
Outline: (§1)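 Guinea pig brain membranes with 3 nM [3H]DTG (Kd 11 nM) plus 400 nM (+)-SKF10,047 to mask sigma1 sites. Nonspecific binding with 5 µM DTG. 50 mM Tris-HCl pH 8.0, 120 min at room temperature. Filtration, scintillation counting, Ki computed; three determinations. Ratio taken from sigma2 and sigma1 Ki values.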

[3] = Displacement of [3H]DTG from sigma2 receptor in guinea pig brain membrane after 120 mins by liquid scintillation counting analysis; type: cell membranes, Cavia porcellus; outline: as §1
[4] = species on record: Rattus norvegicus; test: Antioxidant activity in rat brain mitochondria assessed as restoration of Ca2+/phosphate induced sulfhydryl group oxidation at 3 mM after 15 mins by mitochondrial thiol oxidation assay; type: functional
Outline: (§2)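 After 15 min under swelling conditions (1 mg/ml; Ca2+ 50 µM liver, 100 µM brain; succinate/rotenone, 1 mM phosphate, 20 °C), mitochondria were pelleted and solubilized in pH 8.3 EDTA/Tris/1% SDS with DTNB. Thiols read at 412 nm and given as percent reduced SH groups. Five independent experiments; ANOVA and Student's t-test.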

[5] = species on record: Rattus norvegicus; test: Antioxidant activity in rat liver mitochondria assessed as restoration of Ca2+/phosphate induced sulfhydryl group oxidation at 3 mM after 15 mins by mitochondrial thiol oxidation assay; type: functional; outline: as §2
[6] = species on record: Rattus norvegicus; test: Antioxidant activity in rat liver mitochondria assessed as inhibition of Ca2+/phosphate induced mitochondrial swelling at 50 uM by spectrophotometry; type: functional
Outline: (§3)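 Mitochondria from rat liver (50 µM Ca2+) or cerebral cortex (Ficoll-purified; 100 µM Ca2+) at 1 mg protein/ml, 20 °C, in 200 mM sucrose, 10 mM HEPES pH 7.4, 5 mM succinate, 1 mM phosphate, 1.25 µM rotenone. Swelling followed as fall in apparent absorbance at 540 nm. Five runs.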

[7] = species on record: Rattus norvegicus; test: Antioxidant activity in rat brain mitochondria assessed as inhibition of Ca2+/phosphate induced mitochondrial swelling by spectrophotometry; type: functional
[8] = tested on: Rattus norvegicus; test: Antinociceptive activity in Sprague-Dawley rat assessed as basal tail flick latency at 1 mg/kg, sc by radiant heat tail flick test; type: functional, organism-based; parameters: dose 1 mg/kg
Outline: (§4)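 Male Sprague-Dawley rats (180-200 g), habituated the day before; radiant heat (infrared) aimed at lower third of tail, 25±1 °C. Basal latency 3-4 s, mean of three readings at 5 min intervals; 10 s cut-off. Drugs sc; tail-flick latency read 30, 45, 60, 75 and 90 min after injection. n=8-10, mean ± SD, two-way ANOVA with Duncan post-hoc.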

[9] = species on record: Rattus norvegicus; test: Antioxidant activity in rat brain mitochondria assessed as inhibition of Ca2+/phosphate induced mitochondrial permeability transition at 25 to 50 uM by spectrophotometry; type: functional; outline: as §3
[10] = species on record: Rattus norvegicus; test: Antioxidant activity in rat liver mitochondria assessed as restoration of Ca2+/phosphate induced sulfhydryl group oxidation at 25 to 50 uM after 15 mins by mitochondrial thiol oxidation assay; type: functional; outline: as §2
[11] = species on record: Rattus norvegicus; test: Antioxidant activity in rat liver mitochondria assessed as inhibition of Ca2+/phosphate induced mitochondrial swelling at 25 uM by spectrophotometry; type: functional; outline: as §3
[12] = species on record: Rattus norvegicus; test: Antioxidant activity in rat brain mitochondria assessed as restoration of Ca2+/phosphate induced sulfhydryl group oxidation at 50 uM after 15 mins by mitochondrial thiol oxidation assay; type: functional; outline: as §2
[13] = tested on: Rattus norvegicus; test: Reduction of (-)-U50488H-induced basal tail flick latency in Sprague-Dawley rat at 1 mg/kg, sc after 30 to 90 mins by radiant heat tail flick test; type: functional, organism-based; parameters: dose 1 mg/kg; outline: as §4

Chain of Sigma non-opioid intracellular receptor 1 (Q60492 whole entry): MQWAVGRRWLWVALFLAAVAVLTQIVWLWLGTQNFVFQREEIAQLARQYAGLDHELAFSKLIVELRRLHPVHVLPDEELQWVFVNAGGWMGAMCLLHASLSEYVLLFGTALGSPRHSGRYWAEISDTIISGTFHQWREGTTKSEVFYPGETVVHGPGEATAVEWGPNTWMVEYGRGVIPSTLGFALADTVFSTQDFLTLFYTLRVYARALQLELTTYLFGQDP

## O=C(CCCCC1CCSS1)N1CCN(CCCc2ccccc2)CC1 (stereo not given)
[1]
  Ki: 0.01 µM
[2]
  Ratio Ki: 9.16
[3]
  Ki: 0.0916 µM

## O=C(CCCCC1CCSS1)OC1CCN(CC2CCCCC2)CC1 (stereo not given)
[1]
  Ki: 0.00114 µM
[2]
  Ratio Ki: 12.3
[3]
  Ki: 0.014 µM

## OC[C@@H](O)[C@@H](S)CS
[4]
  Activity: Active
[5]
  Activity: Active
[6]
  inhibition: Active
[7]
  inhibition: inactive

## O=C(CCCCC1CCSS1)OC1CCN(CCc2ccccc2)CC1 (stereo not given)
[1]
  Ki: 0.0135 µM
[2]
  Ratio Ki: 11.8
[3]
  Ki: 0.16 µM

## O=C(CCCCC1CCSS1)OC1CCN(Cc2ccccc2)CC1 (stereo not given)
[8]
  Activity: inactive
[9]
  inhibition: Active
[6]
  inhibition: Active
[10]
  Activity: Active
[11]
  inhibition: Active
[1]
  Ki: 0.00556 µM
[12]
  Activity: Active
[2]
  Ratio Ki: 414
[13]
  Activity: Active
[3]
  Ki: 2.3 µM

## O=C(CCCCC1CCSS1)OC1CCN(CCCc2ccccc2)CC1 (stereo not given)
[1]
  Ki: 0.0257 µM
[2]
  Ratio Ki: 3.9
[3]
  Ki: 0.101 µM

## Nc1ncnc2c1ncn2[C@@H]1O[C@H](COP(=O)(O)OP(=O)(O)O)[C@@H](O)[C@H]1O
[6]
  inhibition: Active
[7]
  inhibition: Active

## O=C(CCCCC1CCSS1)N1CCN(C2CCCCC2)CC1 (stereo not given)
[1]
  Ki: 0.0004 µM
[2]
  Ratio Ki: 28
[3]
  Ki: 0.0112 µM

## O=C(CCCCC1CCSS1)N1CCN(CCc2ccccc2)CC1 (stereo not given)
[1]
  Ki: 0.0084 µM
[2]
  Ratio Ki: 24.8
[3]
  Ki: 0.209 µM

## O=C(CCCCC1CCSS1)N1CCN(Cc2ccccc2)CC1 (stereo not given)
[1]
  Ki: 0.0018 µM
[2]
  Ratio Ki: 354
[3]
  Ki: 0.637 µM

## CN1CCN(C(=O)CCCCC2CCSS2)CC1 (stereo not given)
[1]
  Ki: 0.115 µM
[2]
  Ratio Ki: 183
[3]
  Ki: 21 µM
